This note sets out measurements from ChEMBL document CHEMBL1123247, “Nucleoside conjugates. 7. Synthesis and antitumor activity of 1-beta-D-arabinofuranosylcytosine conjugates of ether lipids” (J Med Chem, 1986).

Common to all, as to assay type: functional, Mus musculus
The subject of test [1] is L1210. In words: Antitumor activity against the ip implanted L1210 leukemia in mice expressed as optimal dose (1-5qd treatment schedule) required to produce greatest increase in life span was determined. The procedure, abridged:
(§1)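 DBA/2J mice, groups of 6 (23-28 g), were inoculated ip with 1 × 10^6 L1210 cells on day 0. Dosing was ip from 24 h, in 0.9% NaCl with 0.5% Tween-80 (sonicated solution or suspension). Mice were observed daily until death or day 45. Median survival T/C followed NCI protocols, and ILS = (T/C − 1) × 100. Active range means doses giving ILS ≥25%; optimal dose means greatest ILS.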

In test [2] the test system is L1210. The test can be described thus: Antitumor activity against the ip implanted L1210 leukemia in mice expressed as optimal dose (1 qd treatment schedule) required to produce greatest increase in life span was determined. In outline: as §1
Test [3] relates to L1210. In words: Antitumor activity was determined against the ip implanted L1210 leukemia in mice by change in […] at 400 mg/kg (treatment of 1qd schedule) dosage. The note with it: route intraperitoneal. The procedure, abridged:
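DBA/2J mice, 6 per group (wt 23-28 g), inoculated ip with 1×10^6 L1210 cells on day 0. Treatment was given ip in 0.9% NaCl with 0.5% Tween-80, starting 24 h later. Weight change was taken on day 8. Mice were observed daily until death or 45 days. Median survival T/C and %ILS = (T/C − 1) × 100 came from survivors per NCI protocols, and 45-day survivors were counted.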

Test [4] concerns L1210. The test can be described thus: Antitumor activity was determined against the ip implanted L1210 leukemia in mice by 45-day survivors in mice at 400 mg/kg (treatment of 1qd schedule) dosage. The note with it: route intraperitoneal. In outline: (§2)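 DBA/2J mice in groups of 6 (wt 23-28 g) were inoculated ip with 1×10^6 L1210 cells on day 0. Dosing was ip from 24 h, in 0.9% NaCl with 0.5% Tween-80 (conjugates sonicated), across a range of doses. Mice were observed daily until death or 45 days. Median T/C was computed from survivors per NCI protocols, and ILS = (T/C − 1)×100.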

In test [5] the test system is L1210. In words: Antitumor activity was determined against the ip implanted L1210 leukemia in mice by percent increase in life span at 400 mg/kg (treatment of 1qd schedule) dosage. The note with it: route intraperitoneal. The procedure, abridged: as §2
Test [6] has as its system P388. In words: Antitumor activity was determined against the ip implanted P388 leukemia in mice by percent increase in life span at 500 mg/kg (treatment of 1qd schedule) dosage. The note with it: route intraperitoneal. The procedure, abridged:
(§3)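 DBA/2J mice, 23-33 g, in groups of 6, were inoculated ip with 1×10^6 P388 cells on day 0. Dosing was ip from 24 h on the stated schedules, in 0.9% NaCl with 0.5% Tween-80 (sonicated solution or suspension). Survival was followed daily until death or 45 days. Median T/C was calculated from survivors per NCI protocols, with ILS = (T/C − 1) × 100.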

Test [7] relates to P388. The test can be described thus: Antitumor activity was determined against the ip implanted P388 leukemia in mice by percent increase in life span at 60 mg/kg (1-5qd treatment schedule) dosage. The note with it: route intraperitoneal. The procedure, abridged:
as §3

For test [8], the system named is P388. In words: Antitumor activity was determined against the ip implanted P388 leukemia in mice by 45-day survivors in mice at 500 mg/kg (treatment of 1qd schedule) dosage. The note with it: route intraperitoneal. In outline:
as §3

Test [9] relates to P388. In words: Antitumor activity was determined against the ip implanted P388 leukemia in mice by 45-day survivors in mice at 60 mg/kg (1-5qd treatment schedule) dosage. The note with it: route intraperitoneal. The procedure, abridged:
as §3

Test [10] has as its system P388. In words: Antitumor activity against ip implanted P388 leukemia in mice expressed as active dose range (1-5qd treatment schedule) required to produce increase in life span by >25% was determined; Range is 40-80. In outline:
(§4)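 P388 leukemia: 1 × 10^6 cells were given ip on day 0 to DBA/2J mice, groups of 6 (23-33 g). Treatment was ip from 24 h after inoculation, vehicle 0.9% NaCl with 0.5% Tween-80. Mice were observed daily until death or 45 days. Median survival T/C was calculated from survivors per NCI protocols, and ILS = (T/C − 1) × 100. Active range means doses giving ILS ≥25%; optimal dose means greatest ILS.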

Test [11] deals with P388. In words: Antitumor activity was determined against the ip implanted P388 leukemia in mice by change in […] at 500 mg/kg (treatment of 1qd schedule) dosage. The note with it: route intraperitoneal. The procedure, abridged:
(§5)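 P388 leukemia, 1×10^6 cells implanted ip on day 0 into DBA/2J mice, groups of 6 (wt 23-33 g). Dosing ip started 24 h post-inoculation, vehicle 0.9% NaCl containing 0.5% Tween-80. Animals were observed daily until death or 45 days. Outputs were weight change, median survival T/C from survivors per NCI protocols, and %ILS = (T/C − 1) × 100.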

The subject of test [12] is P388. In words: Antitumor activity was determined against the ip implanted P388 leukemia in mice by change in […] at 60 mg/kg (1-5qd treatment schedule) dosage. The note with it: route intraperitoneal. The procedure, abridged:
as §5

Test [13] relates to P388. The test can be described thus: Antitumor activity against ip implanted P388 leukemia in mice expressed as active dose range (1 qd treatment schedule) required to produce increase in life span by >25% was determined; Range is 200-500. The procedure, abridged:
as §4

Test [14] concerns P388. In words: Antitumor activity against the ip implanted P388 leukemia in mice expressed as optimal dose (1,5,9qd treatment schedule) required to produce greatest increase in life span was determined. Details: unit: mg/kg. In outline:
as §4

Test [15] has as its system P388. The test can be described thus: (§6) Antitumor activity against the ip implanted P388 leukemia in mice expressed as optimal dose (1-5qd treatment schedule) required to produce greatest increase in life span was determined. Further details: unit: mg/kg. In outline: as §4
Test [16] relates to P388. The test can be described thus: Antitumor activity against the ip implanted P388 leukemia in mice expressed as optimal dose (1 qd treatment schedule) required to produce greatest increase in life span was determined. The procedure, abridged: as §4
Test [17] deals with L1210. The test can be described thus: Antitumor activity against the ic implanted L1210 lymphoid leukemia in mice expressed as optimal dose (1-5qd treatment schedule) required to produce greatest increase in life span was determined. The procedure, abridged:
(§7)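 DBA/2J mice, groups of 6 (26-32 g), got 1 × 10^5 L1210 cells ic on day 0. Dosing was ip starting 24 h later, as a sonicated solution or suspension in 0.9% NaCl with 0.5% Tween-80, over a wide dose range. Mice were followed daily until death. Median survival T/C was taken from survivors per NCI protocols, and ILS = (T/C − 1) × 100. Active range means doses giving ILS ≥25%; optimal dose means greatest ILS.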

Test [18] relates to L1210. In words: Antitumor activity was determined against the ic implanted L1210 lymphoid leukemia in mice by percent increase in life span at 300 mg/kg (1 qd treatment schedule) dosage. The procedure, abridged: as §7
Test [19] concerns P388. In words: Antitumor activity was determined against the ip implanted P388 leukemia in mice by percent median survival rate (treated/control) at 133 mg/kg (treatment of 1,5,9qd schedule) dosage; >45.0/11.0. The note with it: route intraperitoneal. In outline:
as §3

For test [20], the system named is P388. The test can be described thus: Antitumor activity was determined against the ip implanted P388 leukemia in mice by change in […] at 133 mg/kg (treatment of 1,5,9qd schedule) dosage. The note with it: route intraperitoneal. In outline:
as §5

The test system of test [21] is P388. The test can be described thus: Antitumor activity was determined against the ip implanted P388 leukemia in mice by percent increase in life span at 133 mg/kg (treatment of 1,5,9qd schedule) dosage. The note with it: route intraperitoneal. In outline: as §3
The subject of test [22] is P388. The test can be described thus: Antitumor activity was determined against the ip implanted P388 leukemia in mice by 45-day survivors in mice at 133 mg/kg (treatment of 1,5,9qd schedule) dosage. The note with it: route intraperitoneal. In outline:
as §3

The test system of test [23] is P388. The description is as §6. In outline:
as §4

Molecules are shown by their SMILES. Bounds are passed on as bounds.

Turning to `CCCCCCCCCCCCCCCCCCOCC(COP(=O)(O)OP(=O)(O)OC[C@H]1O[C@@H](n2ccc(N)nc2=O)[C@@H](O)[C@@H]1O)OC(=O)CCCCCCCCCCCCCCC` (mixture of isomers), the Optimal dose came to 100 mg in the test on L1210 [1]; 400 mg/kg/day in the test with L1210 [2]; 67 mg in the test on P388 [14]; 60 mg in the test with P388 [15]; 500 mg in the test with P388 [16]. The Weight change with L1210 [3] is on record as -1 g mouse-1; in the test on P388 [11], -0.07 g mouse-1; in the test on P388 [12], -0.12 g mouse-1. Besides, the Survivors came to 0 in the test on L1210 [4], 4 with P388 [8] and 0 in the test on P388 [9]. Moreover, the ILS in the test on L1210 [5] is listed as 257; with P388 [6], more than 309; in the test on P388 [7], 109. Also, the Active dose range worked out at 40 mg/kg/day in the test on P388 [10] and 200 mg/kg/day in the test with P388 [13].
As for `CCCCCCCCCCCCCCCC(=O)OC[C@H](COP(=O)(O)OP(=O)(O)OC[C@H]1O[C@@H](n2ccc(N)nc2=O)[C@@H](O)[C@@H]1O)OC(=O)CCCCCCCCCCCCCCC`, the Optimal dose with L1210 [17] amounted to 80 mg; in the test with L1210 [1], 40 mg; in the test with L1210 [2], 300 mg/kg/day; with P388 [14] it was 133 mg; in the test with P388 [15] it was 60 mg; with P388 [16], 500 mg. For the same compound, the figures for the ILS in the test with L1210 [18], in the test with P388 [7] and in the test on P388 [21] were 200, more than 309 and more than 309, respectively. This compound also showed a T/C in the test on P388 [19] of more than 45%. Also, the results for the Survivors in the test on P388 [9] and in the test on P388 [22] were 5 and 4, respectively. In addition, the Active dose range was determined as 40 mg/kg/day in the test with P388 [10] and 200 mg/kg/day in the test on P388 [13]. Also, the Weight change with P388 [20] is listed as -1.43 g mouse-1; with P388 [12] it was -1.92 g mouse-1.
As for `CCCCCCCCCCCCCCCCOCC(COP(=O)(O)OP(=O)(O)OC[C@H]1O[C@@H](n2ccc(N)nc2=O)[C@@H](O)[C@@H]1O)OC(=O)CCCCCCCCCCCCCCC` (mixture of isomers), the Optimal dose amounted to 100 mg with L1210 [17]; 80 mg with L1210 [1]; 400 mg/kg/day in the test on L1210 [2]; 133 mg in the test with P388 [14]; 60 mg with P388 [23]; 300 mg in the test with P388 [16]. Also, the values for the Weight change in the test on L1210 [3] and in the test with P388 [20] were 1.47 g mouse-1 and -0.25 g mouse-1, respectively. In addition, the Survivors in the test with L1210 [4] worked out at 0; with P388 [22] it was 4. The ILS was 293 in the test with L1210 [5] and more than 309 with P388 [21]. In addition, in the test with P388 [19], the T/C is recorded as more than 45%.
With `Nc1ccn([C@@H]2O[C@H](CO)[C@@H](O)[C@@H]2O)c(=O)n1` [CYTARABINE], the Optimal dose in the test on L1210 [17] turned out to be 300 mg; in the test with L1210 [1], 200 mg; in the test on L1210 [2], 400 mg/kg/day; in the test on P388 [23], 200 mg; in the test with P388 [16], 500 mg. Also, the Weight change with L1210 [3] amounted to 2.37 g mouse-1; in the test on P388 [11], 0.72 g mouse-1. For the same compound, the Survivors in the test with L1210 [4] and in the test with P388 [8] was 0 each time. The ILS was determined as 19 in the test on L1210 [5] and 36 in the test with P388 [6].

As usually defined, the T/C is the ratio of treated to control.
